Measurements reported in PubChem BioAssay.
Where “and” joins values, the source holds several entries; their conditions need not be identical. Equal values may be shown once. Calls of active or inactive are those of the source.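 The calls were made as follows, unless noted: active = potentiation averaged over duplicate wells exceeding buffer-only control mean by more than 3 SD; inactive = the rest.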

Test system: not listed separately
Assay: nonspecific flux increase, KCNQ1-free cells – parental CHO cells, counter-screen for KCNQ1 potentiator project (AID 493006;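 active = duplicate-averaged activation above buffer control mean plus 5 SD of those controls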;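 as to activation: fluorescence ratio of max minus min over baseline after K+ and Tl+ depolarization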)
Settings: parental CHO-K1 cells, FluxOR thallium flux, at 10 µM; active compounds read high
Outline: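 Material: untransfected host CHO-K1 cells with FluxOR thallium dye. Timing: overnight 37 °C plating, 90 min RT dye, 20 min compound. Detection: kinetic FluxOR fluorescence, 10 s baseline, 110 s after stimulus. Read-out basis: max-minus-min fluorescence over baseline, percent of buffer-to-R-L3 span. Replicates: duplicate wells per compound, percent values averaged.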
With O=C(C1CCCCC1)N(CCN1CCCC1)c1nc2ccccc2s1 the outcome was “inactive”. For Nc1nonc1C(=O)NCCN=Cc1cc(Cc2ccccc2)cc(Br)c1O, the outcome was “inactive”. For CC(=O)Nc1cccc(/C(C)=N/NC(=O)c2ccc(Cl)cc2Cl)c1, the outcome was “inactive”. For Cn1ccnc1C(OC(=O)c1ccc(Cl)cc1)C(F)(F)F (stereo not given), the outcome was “inactive”. With COc1ccc(S(=O)(=O)N2CCCC(C(=O)O)C2)cc1 (stereo not given) the outcome was “inactive”. In the case of O=C(COc1ccc(C(=S)N2CCC(Cc3ccccc3)CC2)cc1)N1CCOCC1, the outcome is reported as “inactive”. In the case of O=C(Oc1c(-c2ccco2)oc2ccccc2c1=O)c1cccnc1, the outcome is reported as “inactive”. With Cc1ccc(-c2csc(=S)[nH]2)cc1 the activation was 628% (active). With Cc1ccccc1OCc1nnc(SCCN2CCCC2)n1-c1ccccc1 the outcome was “inactive”. For COc1cccc(/C=N/NC(=O)C(C)n2nc(C)c([N+](=O)[O-])c2C)c1O (stereo not given), the outcome was “inactive”. In the case of NC(=NCCCCCCN=C(N)/N=C(\N)Nc1ccc(Cl)cc1)/N=C(\N)Nc1ccc(Cl)cc1, the activation is reported as 240% (active) and 259% (active). In the case of Cc1ccc(/C=C/C(=O)C2C(=O)c3ccccc3C2=O)cc1, the activation is reported as 227% (active). For CCC1(c2ccc(Cl)cc2)NC(=S)N(c2ccc(C)c(C)c2)N1 (stereo not given), the activation was 706% (active). For O=S(=O)(NC(=S)NC1CCCCC1)c1ccc(Cl)cc1, the activation was 191% (active). For COc1cccc(NC(=S)NCCN2CCOCC2)c1, the activation was 156% (active). In the case of Cc1cc(NC(=O)CSc2nc(C3CC3)nc3sc(C)c(C)c23)no1, the activation is reported as 148% (active). In the case of Cc1cccc(CNC(=O)C2CCCN(c3nn4c(=O)cc(C)nc4s3)C2)c1 (stereo not given), the outcome is reported as “inactive”. In the case of Cc1cccc(-c2nnc(NC(=O)c3ccc(Cl)cc3)o2)c1, the outcome is reported as “inactive”. With Cc1cc(N2CCN(C)CC2)nc2ccc(NC(=S)NCCCN3CCc4ccccc4C3)cc12 the outcome was “inactive”. With C=C[C@@]1(C)CC(=O)[C@]2(O)[C@@]3(C)[C@@H](O)CCC(C)(C)[C@@H]3[C@H](OC(C)=O)[C@H](O)[C@@]2(C)O1 the outcome was “inactive”. In the case of CN1CCN(C(=O)/C(=C/c2ccccc2)c2ccccc2)CC1, the outcome is reported as “inactive”. For Cc1cccc(Nc2ccccc2C(=O)OCC(=O)N(C)C2CCS(=O)(=O)C2)c1C (stereo not given), the outcome was “inactive”. For Cc1ccc(S(=O)(=O)N2CCCC(C(=O)Nc3ccc(C(=O)O)cc3)C2)cc1Cl (stereo not given), the outcome was “inactive”. In the case of Cc1cc(C(=O)OCC(=O)NCc2ccco2)c(C)n1-c1ccc(F)cc1, the activation is reported as 283% (active). In the case of CCOC(=O)c1sc(N2N=C(C)C(N=Nc3cccc(C)c3)C2=O)nc1C (stereo not given), the outcome is reported as “inactive”. For Oc1c(Br)cc(Br)cc1/C=N/c1nc2c(s1)CCCC2, the activation was 186% (active). With O=C(Nc1nnc(-c2ccc3c(c2)CCCC3)o1)c1ccccc1Cl the activation was 184% (active). In the case of CCSc1nnc(NC(=O)C2C3C=CC(C3)C2C(=O)O)s1 (stereo not given), the outcome is reported as “inactive”. With Cc1cc(/C=N\NC(=O)CC(=O)NC2CCCCC2)c(C)n1-c1cccc(Cl)c1Cl the outcome was “inactive”. With O=C(COc1cccnc1[N+](=O)[O-])Nc1cccc(S(=O)(=O)N2CCCCC2)c1 the outcome was “inactive”. In the case of CC1CCN(c2ccccc2NC(=S)NC(=O)c2cccs2)CC1, the activation is reported as 139% (active). With Fc1ccc2nc(Nc3nc4c(F)cc(F)cc4s3)sc2c1 the activation was 165% (active). In the case of CCc1ccc(NC(=O)C(=O)NNC(=O)COc2cccc(OC)c2)cc1, the activation is reported as 164% (active). For CC1=CC(=O)C=C(C)C1=NOS(=O)(=O)c1ccccc1, the outcome was “inactive”. With Oc1cccc2ccc(Nc3ccccn3)nc12 the outcome was “inactive”. In the case of Cc1ccc(-n2[nH]c(C)c(/C=N/N3C(=O)c4cccc5cccc(c45)C3=O)c2=O)cc1, the activation is reported as 153% (active). For O=C(Nc1ccc2[nH]c(=S)sc2c1)Nc1ccccc1F, the activation was 150% (active). With Cc1nc(NCCc2cnc[nH]2)c2oc3ccccc3c2n1 the outcome was “inactive”. For COc1cc2c(cc1OC)CN(C(=O)COc1ccccc1[N+](=O)[O-])CC2, the outcome was “inactive”. For O=C(CNC(=O)c1ccccc1)NCc1ccc(Cl)cc1, the outcome was “inactive”.

Target: Potassium voltage-gated channel subfamily KQT member 1 (Homo sapiens) (UniProt P51787)
Sequence (P51787 whole entry, looked up): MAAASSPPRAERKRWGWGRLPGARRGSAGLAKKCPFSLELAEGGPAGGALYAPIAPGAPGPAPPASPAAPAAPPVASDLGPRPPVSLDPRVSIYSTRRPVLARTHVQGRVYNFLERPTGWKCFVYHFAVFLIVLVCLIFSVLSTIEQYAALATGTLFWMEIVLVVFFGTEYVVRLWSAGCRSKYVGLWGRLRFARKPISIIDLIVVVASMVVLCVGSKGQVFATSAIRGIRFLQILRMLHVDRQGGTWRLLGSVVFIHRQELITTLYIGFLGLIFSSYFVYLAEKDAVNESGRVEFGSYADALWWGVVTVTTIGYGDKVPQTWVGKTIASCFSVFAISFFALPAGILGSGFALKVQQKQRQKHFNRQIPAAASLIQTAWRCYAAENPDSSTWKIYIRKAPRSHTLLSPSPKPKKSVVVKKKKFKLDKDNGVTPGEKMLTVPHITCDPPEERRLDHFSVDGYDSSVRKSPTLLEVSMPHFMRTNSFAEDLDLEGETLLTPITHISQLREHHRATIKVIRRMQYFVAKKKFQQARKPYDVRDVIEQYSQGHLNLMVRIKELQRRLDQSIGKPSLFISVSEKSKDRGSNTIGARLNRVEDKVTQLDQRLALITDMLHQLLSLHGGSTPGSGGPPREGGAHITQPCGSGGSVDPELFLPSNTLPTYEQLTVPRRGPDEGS
Assay: enhancement of KCNQ1 channel thallium flux – FluxOR thallium flux, CHO cells, duplicates, confirmation (AID 493007);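 as to outcome: cells depolarized by a potassium plus thallium sulfate stimulus after compound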
Settings: KCNQ1 cell line, FluxOR thallium flux fluorescence, at 10 µM; active compounds read high, % of reference activator effect, buffer zero
Outline: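 Test system – KCNQ1-expressing CHO cell line · Incubation – FluxOR dye loading 90 min, compound exposure 20 min, room temperature · Detection – FluxOR Tl+ flux fluorescence, 10 s baseline plus 110 s recording · Controls – buffer-only wells as 0% and R-L3 activator as 100%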
With O=C(C1CCCCC1)N(CCN1CCCC1)c1nc2ccccc2s1 the outcome was “inactive”. With Nc1nonc1C(=O)NCCN=Cc1cc(Cc2ccccc2)cc(Br)c1O the outcome was “inactive”. With CC(=O)Nc1cccc(/C(C)=N/NC(=O)c2ccc(Cl)cc2Cl)c1 the outcome was “inactive”. With Cn1ccnc1C(OC(=O)c1ccc(Cl)cc1)C(F)(F)F (stereo not given) the outcome was “inactive”. With COc1ccc(S(=O)(=O)N2CCCC(C(=O)O)C2)cc1 (stereo not given) the outcome was “inactive”. With O=C(COc1ccc(C(=S)N2CCC(Cc3ccccc3)CC2)cc1)N1CCOCC1 the outcome was “inactive”. For O=C(Oc1c(-c2ccco2)oc2ccccc2c1=O)c1cccnc1, the potentiation was 39.5% (active). With Cc1ccc(-c2csc(=S)[nH]2)cc1 the potentiation was 189% (active). In the case of Cc1ccccc1OCc1nnc(SCCN2CCCC2)n1-c1ccccc1, the outcome is reported as “inactive”. With COc1cccc(/C=N/NC(=O)C(C)n2nc(C)c([N+](=O)[O-])c2C)c1O (stereo not given) the outcome was “inactive”. For NC(=NCCCCCCN=C(N)/N=C(\N)Nc1ccc(Cl)cc1)/N=C(\N)Nc1ccc(Cl)cc1, the potentiation was 59.5% (active) and 91.5% (active). In the case of Cc1ccc(/C=C/C(=O)C2C(=O)c3ccccc3C2=O)cc1, the potentiation is reported as 58.5% (active). For CCC1(c2ccc(Cl)cc2)NC(=S)N(c2ccc(C)c(C)c2)N1 (stereo not given), the potentiation was 188% (active). With O=S(=O)(NC(=S)NC1CCCCC1)c1ccc(Cl)cc1 the potentiation was 56.5% (active). For COc1cccc(NC(=S)NCCN2CCOCC2)c1, the potentiation was 26% (active). For Cc1cc(NC(=O)CSc2nc(C3CC3)nc3sc(C)c(C)c23)no1, the potentiation was 38% (active). In the case of Cc1cccc(CNC(=O)C2CCCN(c3nn4c(=O)cc(C)nc4s3)C2)c1 (stereo not given), the outcome is reported as “inactive”. For Cc1cccc(-c2nnc(NC(=O)c3ccc(Cl)cc3)o2)c1, the potentiation was 30% (active). With Cc1cc(N2CCN(C)CC2)nc2ccc(NC(=S)NCCCN3CCc4ccccc4C3)cc12 the outcome was “inactive”. In the case of C=C[C@@]1(C)CC(=O)[C@]2(O)[C@@]3(C)[C@@H](O)CCC(C)(C)[C@@H]3[C@H](OC(C)=O)[C@H](O)[C@@]2(C)O1, the outcome is reported as “inactive”. For CN1CCN(C(=O)/C(=C/c2ccccc2)c2ccccc2)CC1, the outcome was “inactive”. For Cc1cccc(Nc2ccccc2C(=O)OCC(=O)N(C)C2CCS(=O)(=O)C2)c1C (stereo not given), the outcome was “inactive”. With Cc1ccc(S(=O)(=O)N2CCCC(C(=O)Nc3ccc(C(=O)O)cc3)C2)cc1Cl (stereo not given) the outcome was “inactive”. For Cc1cc(C(=O)OCC(=O)NCc2ccco2)c(C)n1-c1ccc(F)cc1, the potentiation was 116% (active). With CCOC(=O)c1sc(N2N=C(C)C(N=Nc3cccc(C)c3)C2=O)nc1C (stereo not given) the potentiation was 31% (active). In the case of Oc1c(Br)cc(Br)cc1/C=N/c1nc2c(s1)CCCC2, the potentiation is reported as 22% (active). In the case of O=C(Nc1nnc(-c2ccc3c(c2)CCCC3)o1)c1ccccc1Cl, the potentiation is reported as 83% (active). With CCSc1nnc(NC(=O)C2C3C=CC(C3)C2C(=O)O)s1 (stereo not given) the outcome was “inactive”. For Cc1cc(/C=N\NC(=O)CC(=O)NC2CCCCC2)c(C)n1-c1cccc(Cl)c1Cl, the outcome was “inactive”. With O=C(COc1cccnc1[N+](=O)[O-])Nc1cccc(S(=O)(=O)N2CCCCC2)c1 the outcome was “inactive”. In the case of CC1CCN(c2ccccc2NC(=S)NC(=O)c2cccs2)CC1, the potentiation is reported as 54% (active). For Fc1ccc2nc(Nc3nc4c(F)cc(F)cc4s3)sc2c1, the potentiation was 74% (active). In the case of CCc1ccc(NC(=O)C(=O)NNC(=O)COc2cccc(OC)c2)cc1, the potentiation is reported as 76% (active). With CC1=CC(=O)C=C(C)C1=NOS(=O)(=O)c1ccccc1 the outcome was “inactive”. With Oc1cccc2ccc(Nc3ccccn3)nc12 the outcome was “inactive”. In the case of Cc1ccc(-n2[nH]c(C)c(/C=N/N3C(=O)c4cccc5cccc(c45)C3=O)c2=O)cc1, the potentiation is reported as 86% (active). With O=C(Nc1ccc2[nH]c(=S)sc2c1)Nc1ccccc1F the potentiation was 68% (active). For Cc1nc(NCCc2cnc[nH]2)c2oc3ccccc3c2n1, the outcome was “inactive”. With COc1cc2c(cc1OC)CN(C(=O)COc1ccccc1[N+](=O)[O-])CC2 the outcome was “inactive”. In the case of O=C(CNC(=O)c1ccccc1)NCc1ccc(Cl)cc1, the outcome is reported as “inactive”.
